# In ChEMBL document CHEMBL5705897, “Characterization of WZ4003 and HTH-01-015 as selective inhibitors of the LKB1-tumour-suppressor-activated NUAK kinases” (Biochem J, 2014):
# Activity calls are given as the source filed them. The calls are words filed in the database; no cut-off is given here.
# Tests used:
# [1] = target: Mitogen-activated protein kinase kinase kinase kinase 2 (Homo sapiens) (UniProt Q12851); test: (§1) Inhibition of recombinant human N-terminal His6-tagged GCK (2 to 812 residues) expressed in baculovirus infected Sf21 cells assessed as remaining activity at 1 uM using MBP as substrate incubated for 30 mins in presence of [gamma-33P]ATP by filter binding method relative to control
# Procedure, shortened: (§2)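 Screened at the International Centre for Protein Kinase Profiling against a 140-kinase panel, with inhibitor at 0.1 or 1 μM; activity expressed as percentage of DMSO control reactions, mean of triplicate reactions.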
# [2] = target: Serine/threonine-protein kinase BRSK2 (Homo sapiens) (UniProt Q8IWQ3); test: Inhibition of recombinant human N-terminal His6-tagged BRSK2 (2 to 674 residues) expressed in baculovirus infected Sf21 cells assessed as remaining activity at 1 uM using KKLNRTLSFAEPG as substrate incubated for 30 mins in presence of [gamma-33P]ATP by filter binding method relative to control; procedure, shortened: as §2
# [3] = target: T1, NUAK family SNF1-like kinase 1 (Homo sapiens) (UniProt O60285); test: Inhibition of NUAK1 in human U2OS cells assessed as reduction in MYPT1 phosphorylation at Ser445 residues at 10 uM after 16 hrs by immunoblot analysis; assay type: cell-based
# T1 sequence (whole entry): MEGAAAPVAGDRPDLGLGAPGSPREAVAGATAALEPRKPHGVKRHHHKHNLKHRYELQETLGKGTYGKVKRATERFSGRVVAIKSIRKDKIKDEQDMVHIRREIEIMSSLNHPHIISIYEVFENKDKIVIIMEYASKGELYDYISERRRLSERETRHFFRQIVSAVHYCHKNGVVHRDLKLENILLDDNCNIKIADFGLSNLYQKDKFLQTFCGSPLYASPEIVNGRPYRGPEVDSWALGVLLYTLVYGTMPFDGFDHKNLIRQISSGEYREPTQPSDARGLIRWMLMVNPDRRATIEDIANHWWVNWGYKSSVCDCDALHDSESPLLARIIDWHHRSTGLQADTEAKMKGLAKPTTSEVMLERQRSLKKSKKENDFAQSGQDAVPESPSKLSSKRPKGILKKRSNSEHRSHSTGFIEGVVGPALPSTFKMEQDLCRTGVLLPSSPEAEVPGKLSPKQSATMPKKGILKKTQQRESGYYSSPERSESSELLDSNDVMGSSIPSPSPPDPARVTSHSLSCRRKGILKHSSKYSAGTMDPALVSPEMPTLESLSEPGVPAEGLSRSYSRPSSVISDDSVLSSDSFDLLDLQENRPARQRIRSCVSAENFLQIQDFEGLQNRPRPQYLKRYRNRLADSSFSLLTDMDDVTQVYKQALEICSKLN
# Procedure, shortened: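 U2OS cells or NUAK1+/+ MEFs treated with or without 10 μM inhibitor for 16 h, then 20 min in EDTA-PBS dissociation buffer with 10 μM inhibitor or DMSO; detached by tapping and 70 g 3 min spin, lysed immediately and immunoblotted for MYPT1 p-Ser445; three separate experiments.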
# [4] = target: Calcium/calmodulin-dependent protein kinase type 1 (Homo sapiens) (UniProt Q14012); test: Inhibition of recombinant human N-terminal GST-tagged CAMK1alpha (2 to 369 residues) expressed in Escherichia coli assessed as remaining activity at 1 uM using YLRRRLSDSNF as substrate incubated for 30 mins in presence of [gamma-33P]ATP by filter binding method relative to control; procedure, shortened: as §2
# [5] = system: MEF; test: Antiproliferative activity against NUAK1+/+ MEF cells assessed as reduction in cell viability at 10 uM after 5 days by CellTiter 96 non-radioactive cell proliferation assay; assay type: functional, cell-based; details: Mus musculus, time 5.0 day
# Procedure, shortened: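 Colorimetric CellTiter 96 AQueous proliferation assay in 96-well format; 2000 cells/well seeded for U2OS, 3000 cells/well for MEFs; grown 5 days with or without 10 μM inhibitor; run in triplicate. Inhibitors dissolved in DMSO, final DMSO in medium ≤1%. MEFs cultured in DMEM/10% FBS, glutamine, non-essential amino acids, sodium pyruvate.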
# [6] = target: Serine/threonine-protein kinase TBK1 (Homo sapiens) (UniProt Q9UHD2); test: as §1, with “GST-tagged TBK1 (1” for “His6-tagged GCK (2”, “729” for “812”, “KKKKERLLDDRHDSGLDSMKDEE” for “MBP”; procedure, shortened: as §2
# [7] = target: Protein kinase C alpha type (Homo sapiens) (UniProt P17252); test: Inhibition of recombinant human N-terminal His6-tagged PKCalpha (1 to 672 residues) expressed in baculovirus infected Sf21 cells assessed as remaining activity at 1 uM using Histone H1 as substrate incubated for 30 mins in presence of [gamma-33P]ATP by filter binding method relative to control; procedure, shortened: as §2
# [8] = target: Ephrin type-B receptor 4 (Homo sapiens) (UniProt P54760); test: Inhibition of recombinant human N-terminal His6-tagged EPHB4 (561 to 987 residues) expressed in baculovirus infected Sf21 cells assessed as remaining activity at 1 uM using Poly (Glu,Tyr) as substrate incubated for 30 mins in presence of [gamma-33P]ATP by filter binding method relative to control
# Procedure, shortened: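 Run within a 140-kinase specificity panel at the International Centre for Protein Kinase Profiling. Compounds were dissolved in DMSO and tested in vitro at 0.1 or 1 μM. Activity is expressed as percentage of kinase activity in DMSO control reactions, as the mean ± S.D. of triplicate reactions.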
# [9] = target: Testis-specific serine/threonine-protein kinase 1 (Homo sapiens) (UniProt Q9BXA7); test: Inhibition of recombinant human N-terminal GST-tagged TSSK1 (1 to 367 residues) expressed in Escherichia coli assessed as remaining activity at 1 uM using KKKVSRSGLYRSPSMPENLNRPR as substrate incubated for 30 mins in presence of [gamma-33P]ATP by filter binding method relative to control; procedure, shortened: as §2
# [10] = target: Serine/threonine-protein kinase PLK1 (Homo sapiens) (UniProt P53350); test: Inhibition of recombinant human N-terminal His6-tagged PLK1 (1 to 603 residues) expressed in baculovirus infected Sf21 cells assessed as remaining activity at 1 uM using ISDELMDATFADQEAKKK as substrate incubated for 30 mins in presence of [gamma-33P]ATP by filter binding method relative to control; procedure, shortened: as §2
# [11] = target: MAP kinase-activated protein kinase 2 (Homo sapiens) (UniProt P49137); test: Inhibition of recombinant human N-terminal GST/C-terminal Myc-tagged MAPKAPK2 (46 to 400 residues) expressed in Escherichia coli assessed as remaining activity at 1 uM using KKLNRTLSVA as substrate incubated for 30 mins in presence of [gamma-33P]ATP by filter binding method relative to control; procedure, shortened: as §2
# [12] = system: MEF; test: Inhibition of cell migration in NUAK1+/+ MEF cells at 10 uM pre incubated for 1 hr followed by overnight incubation and measured after 15 to 20 hrs by microscopic based wound healing assay; assay type: functional; details: Mus musculus
# Procedure, shortened: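 Wound healing: equal MEF numbers loaded into both chambers of inserts with a 500 μm gap, inhibitor (10 μM) added 1 h before; after overnight at 37 °C, 5% CO2 insert removed and gap closure filmed by time-lapse microscopy every 2 min over 15–20 h; triplicate.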
# Chain of Mitogen-activated protein kinase kinase kinase kinase 2 (Homo sapiens) (Q12851 whole entry, the tested form may be a part): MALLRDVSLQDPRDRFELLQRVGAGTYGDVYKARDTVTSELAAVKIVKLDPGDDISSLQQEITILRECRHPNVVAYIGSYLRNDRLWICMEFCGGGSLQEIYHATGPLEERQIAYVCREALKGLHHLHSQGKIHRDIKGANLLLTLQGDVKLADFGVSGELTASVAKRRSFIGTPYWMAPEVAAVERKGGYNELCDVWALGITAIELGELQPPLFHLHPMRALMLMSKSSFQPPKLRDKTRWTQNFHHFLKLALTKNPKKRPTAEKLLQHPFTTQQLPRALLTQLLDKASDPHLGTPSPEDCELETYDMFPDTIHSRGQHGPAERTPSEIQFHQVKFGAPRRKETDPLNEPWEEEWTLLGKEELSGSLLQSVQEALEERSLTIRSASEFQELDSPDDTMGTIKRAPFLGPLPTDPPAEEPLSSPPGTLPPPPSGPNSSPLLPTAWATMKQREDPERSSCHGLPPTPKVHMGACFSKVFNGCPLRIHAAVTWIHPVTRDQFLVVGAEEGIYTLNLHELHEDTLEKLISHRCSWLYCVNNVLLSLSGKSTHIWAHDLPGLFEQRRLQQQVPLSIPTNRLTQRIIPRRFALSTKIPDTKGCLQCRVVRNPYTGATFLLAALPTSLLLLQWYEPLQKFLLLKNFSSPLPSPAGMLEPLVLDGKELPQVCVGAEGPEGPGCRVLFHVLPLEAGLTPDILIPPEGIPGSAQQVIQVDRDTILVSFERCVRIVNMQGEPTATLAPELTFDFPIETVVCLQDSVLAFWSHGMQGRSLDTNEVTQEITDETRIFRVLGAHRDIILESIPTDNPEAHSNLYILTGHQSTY
# Chain of Ephrin type-B receptor 4 (Homo sapiens) (P54760 whole entry, the tested form may be a part): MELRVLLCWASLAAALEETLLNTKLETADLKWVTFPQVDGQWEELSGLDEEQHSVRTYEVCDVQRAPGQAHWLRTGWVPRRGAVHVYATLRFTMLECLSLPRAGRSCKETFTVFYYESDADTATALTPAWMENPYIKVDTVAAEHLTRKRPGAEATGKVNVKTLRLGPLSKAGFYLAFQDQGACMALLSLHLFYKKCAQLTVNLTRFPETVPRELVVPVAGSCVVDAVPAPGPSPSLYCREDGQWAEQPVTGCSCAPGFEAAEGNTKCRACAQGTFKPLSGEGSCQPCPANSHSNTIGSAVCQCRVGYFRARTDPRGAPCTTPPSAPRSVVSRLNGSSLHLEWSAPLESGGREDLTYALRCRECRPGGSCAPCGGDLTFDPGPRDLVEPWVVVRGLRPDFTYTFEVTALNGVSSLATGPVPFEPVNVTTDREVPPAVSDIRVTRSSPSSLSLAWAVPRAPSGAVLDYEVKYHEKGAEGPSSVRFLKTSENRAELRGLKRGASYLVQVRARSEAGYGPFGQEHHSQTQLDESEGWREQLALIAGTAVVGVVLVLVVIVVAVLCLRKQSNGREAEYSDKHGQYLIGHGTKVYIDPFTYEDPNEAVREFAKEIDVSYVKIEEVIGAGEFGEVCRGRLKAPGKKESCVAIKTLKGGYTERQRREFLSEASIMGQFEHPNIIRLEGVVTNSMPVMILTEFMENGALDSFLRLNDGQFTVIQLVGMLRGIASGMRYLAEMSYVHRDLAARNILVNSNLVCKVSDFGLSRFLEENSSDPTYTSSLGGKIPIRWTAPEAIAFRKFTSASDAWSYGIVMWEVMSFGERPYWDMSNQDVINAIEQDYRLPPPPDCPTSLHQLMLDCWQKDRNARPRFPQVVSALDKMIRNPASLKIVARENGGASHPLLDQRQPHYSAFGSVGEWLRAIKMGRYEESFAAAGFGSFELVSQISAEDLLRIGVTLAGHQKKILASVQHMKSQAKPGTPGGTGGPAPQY
# Chain of Serine/threonine-protein kinase TBK1 (Homo sapiens) (Q9UHD2 whole entry, the tested form may be a part): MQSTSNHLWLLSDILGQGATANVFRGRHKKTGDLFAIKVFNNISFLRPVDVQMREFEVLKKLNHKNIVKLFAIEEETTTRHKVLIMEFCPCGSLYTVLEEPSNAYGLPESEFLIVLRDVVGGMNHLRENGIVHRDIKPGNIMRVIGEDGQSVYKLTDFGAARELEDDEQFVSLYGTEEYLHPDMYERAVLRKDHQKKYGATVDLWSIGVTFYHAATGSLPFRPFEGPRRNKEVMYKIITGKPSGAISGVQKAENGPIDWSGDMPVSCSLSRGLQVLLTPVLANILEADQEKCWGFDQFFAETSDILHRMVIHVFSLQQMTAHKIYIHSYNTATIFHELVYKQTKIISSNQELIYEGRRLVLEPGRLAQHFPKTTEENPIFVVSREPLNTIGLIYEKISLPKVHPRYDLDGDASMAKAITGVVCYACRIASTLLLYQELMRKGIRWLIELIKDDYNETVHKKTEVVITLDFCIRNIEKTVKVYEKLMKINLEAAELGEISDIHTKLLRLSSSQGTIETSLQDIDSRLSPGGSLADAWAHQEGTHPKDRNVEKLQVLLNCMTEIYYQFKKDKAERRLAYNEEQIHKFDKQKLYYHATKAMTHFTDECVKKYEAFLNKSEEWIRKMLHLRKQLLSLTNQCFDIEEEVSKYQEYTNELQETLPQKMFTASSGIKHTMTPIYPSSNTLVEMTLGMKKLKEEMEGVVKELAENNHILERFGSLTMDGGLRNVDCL
# Chain of Calcium/calmodulin-dependent protein kinase type 1 (Homo sapiens) (Q14012 whole entry, looked up, the tested form may be a part): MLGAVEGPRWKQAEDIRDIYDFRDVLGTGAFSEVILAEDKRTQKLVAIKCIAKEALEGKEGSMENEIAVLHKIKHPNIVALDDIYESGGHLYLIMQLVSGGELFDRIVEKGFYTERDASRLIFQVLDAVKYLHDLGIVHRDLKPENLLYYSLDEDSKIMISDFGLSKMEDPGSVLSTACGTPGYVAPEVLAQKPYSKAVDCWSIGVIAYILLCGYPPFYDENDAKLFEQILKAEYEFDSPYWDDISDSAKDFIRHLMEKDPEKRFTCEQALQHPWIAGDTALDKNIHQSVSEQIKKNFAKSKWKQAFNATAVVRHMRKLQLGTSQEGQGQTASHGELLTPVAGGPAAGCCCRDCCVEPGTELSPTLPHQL
# Chain of Serine/threonine-protein kinase BRSK2 (Homo sapiens) (Q8IWQ3 whole entry, the tested form may be a part): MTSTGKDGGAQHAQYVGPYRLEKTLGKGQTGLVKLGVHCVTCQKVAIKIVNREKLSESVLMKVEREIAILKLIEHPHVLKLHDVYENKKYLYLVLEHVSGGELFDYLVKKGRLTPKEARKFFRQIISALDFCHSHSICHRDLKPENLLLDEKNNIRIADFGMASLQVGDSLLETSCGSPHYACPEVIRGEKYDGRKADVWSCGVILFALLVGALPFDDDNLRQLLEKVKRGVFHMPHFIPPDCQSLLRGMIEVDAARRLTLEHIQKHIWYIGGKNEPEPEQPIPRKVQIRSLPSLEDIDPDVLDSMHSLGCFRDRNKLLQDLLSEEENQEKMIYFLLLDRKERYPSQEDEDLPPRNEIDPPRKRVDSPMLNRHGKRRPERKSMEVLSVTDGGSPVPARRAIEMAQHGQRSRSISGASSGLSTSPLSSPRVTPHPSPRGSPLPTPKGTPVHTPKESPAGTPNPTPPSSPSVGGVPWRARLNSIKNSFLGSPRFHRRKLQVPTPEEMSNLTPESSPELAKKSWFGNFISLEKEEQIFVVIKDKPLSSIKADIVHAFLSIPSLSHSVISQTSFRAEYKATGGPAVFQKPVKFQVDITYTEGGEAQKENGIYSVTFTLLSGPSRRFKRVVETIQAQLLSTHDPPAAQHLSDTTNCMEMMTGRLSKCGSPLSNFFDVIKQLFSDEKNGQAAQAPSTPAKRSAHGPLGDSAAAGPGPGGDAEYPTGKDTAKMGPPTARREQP
# Chain of Serine/threonine-protein kinase PLK1 (Homo sapiens) (P53350 whole entry, the tested form may be a part): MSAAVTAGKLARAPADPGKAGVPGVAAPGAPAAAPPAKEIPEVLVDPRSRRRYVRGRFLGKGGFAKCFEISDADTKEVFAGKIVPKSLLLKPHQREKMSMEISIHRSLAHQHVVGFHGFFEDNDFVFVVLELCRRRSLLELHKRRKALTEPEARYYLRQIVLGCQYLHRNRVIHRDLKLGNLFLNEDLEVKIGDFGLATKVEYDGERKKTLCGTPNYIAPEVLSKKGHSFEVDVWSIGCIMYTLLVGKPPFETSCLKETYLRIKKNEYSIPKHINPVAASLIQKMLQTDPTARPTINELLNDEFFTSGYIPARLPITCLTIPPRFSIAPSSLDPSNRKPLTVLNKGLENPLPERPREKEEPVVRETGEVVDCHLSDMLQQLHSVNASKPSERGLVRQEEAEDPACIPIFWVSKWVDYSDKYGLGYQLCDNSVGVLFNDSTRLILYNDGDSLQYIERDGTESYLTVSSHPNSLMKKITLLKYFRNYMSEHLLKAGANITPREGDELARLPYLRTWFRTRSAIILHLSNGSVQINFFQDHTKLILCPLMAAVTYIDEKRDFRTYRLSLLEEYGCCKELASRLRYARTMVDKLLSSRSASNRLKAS
structure (smiles),measurement,setting,value
CCC(=O)Nc1cccc(Oc2nc(Nc3ccc(N4CCN(C)CC4)cc3OC)ncc2Cl)c1,Activity,[1],96%
same,Activity,[2],75%
same,inhibition,[3],Active
same,Activity,[4],81%
same,inhibition,[5],Active
same,Activity,[6],84%
same,Activity,[7],77%
same,Activity,[8],83%
same,Activity,[9],58%
same,Activity,[10],84%
same,Activity,[11],82%
same,inhibition,[12],Active
